HTR1E agonist = 5-HT1E (human) receptor agonism; P28566; CHO 5-HT1E Ga15 NFAT-bla reporter, FRET; 0% DMSO wells, 100% control agonist wells; activation, % at 6 µM; 0.69% of 65,000 active;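 active = activation above a set limit, the screen-wide mean activation plus 3 SD, cut at about 8.5% in these data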
Target sequence (P28566 whole entry, looked up): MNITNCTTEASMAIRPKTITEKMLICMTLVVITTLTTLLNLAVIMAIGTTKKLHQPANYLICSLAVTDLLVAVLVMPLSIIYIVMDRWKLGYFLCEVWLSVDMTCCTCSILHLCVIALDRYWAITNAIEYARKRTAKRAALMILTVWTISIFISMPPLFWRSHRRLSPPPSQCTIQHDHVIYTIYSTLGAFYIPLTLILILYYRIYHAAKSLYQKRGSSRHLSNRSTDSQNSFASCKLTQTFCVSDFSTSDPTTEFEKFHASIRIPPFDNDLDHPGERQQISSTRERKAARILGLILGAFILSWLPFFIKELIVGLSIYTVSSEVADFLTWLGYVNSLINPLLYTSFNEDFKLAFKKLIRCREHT
S1P3 ag = activates the human S1P3 receptor; AID 373; activation, % at 4.5 µM; Q99500; 0.1% of 60,000 active; S1P3 NFAT-BLA reporter cells, agonism, FRET ratio; relative to 1 µM S1P, basal subtracted;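 active = activation above the screen-wide mean plus 3 SD, cut at about 4.5% in these data, passing the limit was not always enough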
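Measure – % activation relative to 1 µM S1P (100%), per plate · System – stable CHO line with human S1P3, Gα16, NFAT-BLA reporter · Timing – cells plated overnight, compound 4 h 37 °C, substrate 2 h RT · Technique – fluorescent BLA substrate, ex 405 nm, em 460/535 nm ratio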
5HT1E antag = antagonists of human 5-HT1E serotonin receptor; P28566; CHO 5-HT1E Ga15 NFAT-bla reporter, FRET, antagonist; inhibition, % at 6 µM; 0.99% of 65,000 active; AID 571;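 active = inhibition above a set limit, the mean inhibition across every tested compound plus 3 SD, cut at about 29% in these data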;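 note: signal is the 460 over 535 nm emission ratio of beta-lactamase substrate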
5HT1a antag = antagonists of human 5-HT1a serotonin receptor. 0.68% of 62,000 active. inhibition, % at 10 µM. CHO 5-HT1a Ga15 NFAT-bla reporter, antagonist mode. P08908. AID 612;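 active = inhibition above the mean of all tested compounds plus 3 SD, cut at about 43% in these data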;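 note: receptor stimulated by 5-CT agonist at 100 nM near EC80; beta-lactamase reporter measured by ratiometric fluorescence of a cleavable substrate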
S1P1 ag-PAM = agonists and agonism potentiators of human S1P1 receptor | activation, % at 9.5 µM | AID 449 | S1P1 CRE-bla cells, forskolin, beta-lactamase FRET, potentiator mode; S1P1 agonist co-added at EC20, 2 nM; 100% = saturating reference agonist, 0% = basal | P21453 | 0.57% of 56,000 active;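 active = activation above a cutoff set at the mean activation of all tested compounds plus 3 SD, cut at about 54% in these data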;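 note: forskolin at 4 µM as EC80 and the EC20 agonist is SEW2871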
HTR1A agonist = activates the human 5-HT1a serotonin receptor; 0.56% of 65,000 active; activation, % at 10 µM; CHO 5-HT1a Ga15 NFAT-bla reporter, FRET ratio; 0% basal, 100% maximal reference agonist; AID 567;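 active = activation above the screen-wide mean activation plus 3 SD, cut at about 19% in these data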
Large screens that a line does not name were inactive. Most compounds without a hit are left out; they make up all but 3% or so of the library.

S=c1[nH]nc(-c2ccccc2)n1C1C=CCCC1 (centres undefined)	none
CC(=O)c1cccc(NC(=O)Nc2ccc3c(c2)N(C)C(=O)CS3)c1	none (no result: S1P3 ag, S1P1 ag-PAM)
CCCCNC(=O)c1ccccc1C(=O)NCCCC	none (no result: S1P1 ag-PAM)
CCN1CCN(C(=O)CS(=O)Cc2nc(-c3ccc(OC)cc3)oc2C)CC1 (centres undefined)	none
CCOc1cc2[nH]c(=S)n(Cc3ccc(C)o3)c(=O)c2cc1OCC	none (no result: S1P3 ag, S1P1 ag-PAM)
CC(=O)NCCOc1nc(N(C)C)nc(N2CCOCC2)n1	HTR1A agonist 25.8
COc1cccc(C(=O)OCCN2C(=O)c3ccccc3C2=O)c1OC	none
COc1cc(OC)cc(C(=O)N2c3ccc(F)cc3CCC2C)c1 (centres undefined)	HTR1E agonist 25.9
c1ccc(C(Cc2nc(-c3ccncc3)no2)c2ccccc2)cc1	S1P3 ag 42.0 (no result: S1P1 ag-PAM)
Cc1nn(Cc2ccc(Cl)c(Cl)c2)c(C)c1NC(=O)c1cc(CC(C)C)on1	S1P1 ag-PAM 76
CC(NS(=O)(=O)c1ccccc1)C(=O)Nc1nccs1 (centres undefined)	HTR1A agonist 268
Cn1nc(CC(=O)Nc2cccnc2N2CCOCC2)c2ccccc2c1=O	none (no result: S1P3 ag, S1P1 ag-PAM)
CCOC(=O)c1oc2ccccc2c1NC(=O)c1ccccc1OC	5HT1E antag 47.0, 5HT1a antag 48.7
CCOC(=O)c1[nH]c2ccccc2c1NC(=O)CC	none
N#C/C(=C/c1ccc(N2CCCCCC2)o1)c1ccc(F)cc1	5HT1E antag 90, 5HT1a antag 87
CCNc1oc(COc2cccc(C)c2)nc1C#N	none (no result: S1P3 ag, S1P1 ag-PAM)
COc1ccc(-c2ccc(SCC(=O)N3CCOCC3)nn2)cc1OC	none
Cn1c(Cl)nc2c1c(=O)n(Cc1cccc(Br)c1)c(=O)n2C	HTR1A agonist 36.3 (no result: 5HT1a antag)
COC(=O)C1=CN(C)C=C(C(=O)OC)C1c1ccccc1Cl	HTR1A agonist 19.3 (no result: S1P1 ag-PAM)
COC(=O)CCCCCC(CCC(=O)OC)NC(C)=O (centres undefined)	none
O=C(NC1CCCCC1)C1CCCN1S(=O)(=O)c1cccc2nsnc12 (centres undefined)	none
Cc1ccccc1Cn1nc(C)c(NC(=O)c2noc3c2CC(C(C)(C)C)CC3)c1C (centres undefined)	none
CCc1ccc(-c2nc(-c3ccncc3)no2)cc1	S1P1 ag-PAM 76.0
O=C(O)c1ccc(CSc2n[nH]c(-c3ccco3)n2)cc1	none
CN1/C(=C\C(=O)c2ccco2)C(C)(C)c2ccccc21	none
OC(CN1C2=NCCN2c2ccccc21)c1ccc2c(c1)OCO2 (centres undefined)	none
O=C(NCCCN1CCN(c2cccc(Cl)c2)CC1)C1CCC(=O)N1Cc1ccccc1Cl (centres undefined)	HTR1E agonist 14
CCOC(=O)CN(C(=O)CSc1nnc(-c2cccc(OC)c2)o1)c1ccc(F)cc1	S1P1 ag-PAM 81.5
COc1cccc(-c2cn3nc(C)c(C)nc3n2)c1	none
CCn1c(=NC(=O)c2ccc(N3C(=O)CCC3=O)cc2)sc2c(OC)ccc(OC)c21	5HT1E antag 31
CCOc1ccccc1NC(=O)CSc1nccn1-c1ccccc1	none
CSc1nc2ccc(NC(=O)C3CCCO3)cc2s1 (centres undefined)	HTR1E agonist 52
COc1ccc(OC)c(NC(=O)CSc2nnnn2-c2ccc3c(c2)OCO3)c1	5HT1a antag 44
COCCCNC(=O)CCn1c(=O)c2ccccc2n(CC(=O)Nc2c(C)cccc2C)c1=O	none
O=C(COC(=O)c1cccc(NC(=O)c2ccco2)c1)c1ccc(Br)cc1	none
CCOC(=O)c1cnc(-n2nc(C)cc2C)nc1NCc1ccccc1	5HT1a antag 47.4
COc1ccc(NC(=O)CSc2nccn2-c2ccccc2)c(OC)c1	HTR1E agonist 21.9
COC(=O)c1ccc2[nH]c(C)c(CN3CCCC3)c(=O)c2c1	none (no result: S1P3 ag, S1P1 ag-PAM)
O=C(Nc1ccccc1)Nc1ccccn1	none (no result: S1P1 ag-PAM)
CCOC(=O)c1c(C)nc(-c2ccccc2)nc1NC(=O)CC	HTR1E agonist 68

Screening results: PubChem, The Scripps Research Institute Molecular Screening Center
